ChEMBL document CHEMBL1141286, “Benzochromenones from the marine crinoid Comantheria rotula inhibit hypoxia-inducible factor-1 (HIF-1) in cell-based reporter assays and differentially suppress the growth of certain tumor cell lines” (J Nat Prod, 2007)

Tested on: HCT-116
Test: Growth inhibition of human HCT116 cells
Format: functional
Settings: not given

SMILES	GI50 [µM]
COc1cc(O)cc2cc3oc(C)cc(=O)c3c(O)c12	14.5

Same assay, conditions: read-out: Log LC50 (the source's name) (converted)

SMILES	CC50 [µM]
COc1cc(O)cc2cc3oc(C)cc(=O)c3c(O)c12	63.1

Same assay, conditions: read-out: Log TGI (converted)

SMILES	TGI [µM]
COc1cc(O)cc2cc3oc(C)cc(=O)c3c(O)c12	30.2

Tested on: NCI-H522
Test: Growth inhibition of human NCI-H522 cells
Format: functional
Settings: not given

SMILES	GI50 [µM]
COc1cc(O)cc2cc3oc(C)cc(=O)c3c(O)c12	2.19

Same assay, conditions: read-out: Log LC50 (the source's name) (converted)

SMILES	CC50 [µM]
COc1cc(O)cc2cc3oc(C)cc(=O)c3c(O)c12	93.3

Same assay, conditions: read-out: Log TGI (converted)

SMILES	TGI [µM]
COc1cc(O)cc2cc3oc(C)cc(=O)c3c(O)c12	22.9

Tested on: CCRF-CEM
Test: Growth inhibition of human CCRF-CEM cells
Format: functional
Settings: not given

SMILES	GI50 [µM]	LC50 [µM]
COc1cc(O)cc2cc3oc(C)cc(=O)c3c(O)c12	30.2	> 100

Same assay, conditions: read-out: Log TGI (converted)

SMILES	TGI [µM]
COc1cc(O)cc2cc3oc(C)cc(=O)c3c(O)c12	100

Tested on: SF-295
Test: Growth inhibition of human SF295 cells
Format: functional
Settings: not given

SMILES	GI50 [µM]	LC50 [µM]
COc1cc(O)cc2cc3oc(C)cc(=O)c3c(O)c12	30.2	> 100

Same assay, conditions: read-out: Log TGI (converted)

SMILES	TGI [µM]
COc1cc(O)cc2cc3oc(C)cc(=O)c3c(O)c12	> 100

Tested on: OVCAR-8
Test: Growth inhibition of human OVACAR8 cells
Format: functional
Settings: not given

SMILES	GI50 [µM]	LC50 [µM]
COc1cc(O)cc2cc3oc(C)cc(=O)c3c(O)c12	27.5	> 100

Same assay, conditions: read-out: Log TGI (converted)

SMILES	TGI [µM]
COc1cc(O)cc2cc3oc(C)cc(=O)c3c(O)c12	> 100

Tested on: M14
Test: Growth inhibition of human M14 cells
Format: functional
Settings: not given

SMILES	GI50 [µM]	LC50 (50% lethal concentration) [µM]
COc1cc(O)cc2cc3oc(C)cc(=O)c3c(O)c12	20	> 100

Same assay, conditions: read-out: Log TGI (converted)

SMILES	TGI [µM]
COc1cc(O)cc2cc3oc(C)cc(=O)c3c(O)c12	45.7

Tested on: not listed separately
Test: Inhibition of 1,10-phenanthroline-induced HIF1 activation in T47D cells by TK-luciferase assay
Format: cell-based
Settings: Homo sapiens
In short: (§1)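 HIF-1 reporter (pHRE-TK-Luc) assays in transfected PC-3 or T47D cells; HIF-1 induced by hypoxia or by the hypoxia mimetic 1,10-phenanthroline (10 μM); compounds at half-log concentrations; luciferase activity measured; IC50 from experiments in triplicate.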

SMILES	IC50 [µM]
COc1cc(O)cc2cc3oc(C)cc(=O)c3c(O)c12	0.9

Tested on: RXF 393
Test: Growth inhibition of human RXF393 cells
Format: functional
Settings: not given

SMILES	GI50 [µM]	LC50 [µM]
COc1cc(O)cc2cc3oc(C)cc(=O)c3c(O)c12	20.4	> 100

Same assay, conditions: read-out: Log TGI (converted)

SMILES	TGI [µM]
COc1cc(O)cc2cc3oc(C)cc(=O)c3c(O)c12	53.7

Tested on: OVCAR-5
Test: Growth inhibition of human OVACAR5 cells
Format: functional
Settings: not given

SMILES	GI50 [µM]	LC50 [µM]
COc1cc(O)cc2cc3oc(C)cc(=O)c3c(O)c12	46.8	> 100

Same assay, conditions: read-out: Log TGI (converted)

SMILES	TGI [µM]
COc1cc(O)cc2cc3oc(C)cc(=O)c3c(O)c12	> 100

Tested on: TK-10
Test: Growth inhibition of human TK10 cells
Format: functional
Settings: not given

SMILES	GI50 [µM]	LC50 [µM]
COc1cc(O)cc2cc3oc(C)cc(=O)c3c(O)c12	20.4	> 100

Same assay, conditions: read-out: Log TGI (converted)

SMILES	TGI [µM]
COc1cc(O)cc2cc3oc(C)cc(=O)c3c(O)c12	61.7

Tested on: not listed separately
Test: Growth inhibition of human OVACAR3 cells
Format: functional
Settings: not given

SMILES	GI50 [µM]
COc1cc(O)cc2cc3oc(C)cc(=O)c3c(O)c12	> 100

Same assay, conditions: read-out: Log LC50 (the source's name) (converted)

SMILES	CC50 [µM]
COc1cc(O)cc2cc3oc(C)cc(=O)c3c(O)c12	22.4

Same assay, conditions: read-out: Log TGI (converted)

SMILES	TGI [µM]
COc1cc(O)cc2cc3oc(C)cc(=O)c3c(O)c12	91.2

Tested on: NCI-H226
Test: Growth inhibition of human NCI-H226 cells
Format: functional
Settings: not given

SMILES	GI50 [µM]
COc1cc(O)cc2cc3oc(C)cc(=O)c3c(O)c12	22.4

Same assay, conditions: read-out: Log LC50 (the source's name) (converted)

SMILES	CC50 [µM]
COc1cc(O)cc2cc3oc(C)cc(=O)c3c(O)c12	> 100

Same assay, conditions: read-out: Log TGI (converted)

SMILES	TGI [µM]
COc1cc(O)cc2cc3oc(C)cc(=O)c3c(O)c12	> 100

Tested on: KM12
Test: Growth inhibition of human KM12 cells
Format: functional
Settings: not given

SMILES	GI50 [µM]
COc1cc(O)cc2cc3oc(C)cc(=O)c3c(O)c12	18.6

Same assay, conditions: read-out: Log LC50 (the source's name) (converted)

SMILES	CC50 [µM]
COc1cc(O)cc2cc3oc(C)cc(=O)c3c(O)c12	85.1

Same assay, conditions: read-out: Log TGI (converted)

SMILES	TGI [µM]
COc1cc(O)cc2cc3oc(C)cc(=O)c3c(O)c12	39.8

Tested on: MDA-MB-231
Test: Growth inhibition of human MDA-MB-231 cells
Format: functional
Settings: not given

SMILES	GI50 [µM]	LC50 [µM]
COc1cc(O)cc2cc3oc(C)cc(=O)c3c(O)c12	17.8	> 100

Same assay, conditions: read-out: Log TGI (converted)

SMILES	TGI [µM]
COc1cc(O)cc2cc3oc(C)cc(=O)c3c(O)c12	> 100

Tested on: HT-29
Test: Growth inhibition of human HT29 cells
Format: functional
Settings: not given

SMILES	GI50 [µM]
COc1cc(O)cc2cc3oc(C)cc(=O)c3c(O)c12	29.5

Same assay, conditions: read-out: Log LC50 (the source's name) (converted)

SMILES	CC50 [µM]
COc1cc(O)cc2cc3oc(C)cc(=O)c3c(O)c12	> 100

Same assay, conditions: read-out: Log TGI (converted)

SMILES	TGI [µM]
COc1cc(O)cc2cc3oc(C)cc(=O)c3c(O)c12	> 100

Tested on: NCI-H23
Test: Growth inhibition of human NCI-H23 cells
Format: functional
Settings: not given

SMILES	GI50 [µM]
COc1cc(O)cc2cc3oc(C)cc(=O)c3c(O)c12	24.5

Same assay, conditions: read-out: Log LC50 (the source's name) (converted)

SMILES	CC50 [µM]
COc1cc(O)cc2cc3oc(C)cc(=O)c3c(O)c12	> 100

Same assay, conditions: read-out: Log TGI (converted)

SMILES	TGI [µM]
COc1cc(O)cc2cc3oc(C)cc(=O)c3c(O)c12	83.2

Tested on: OVCAR-4
Test: Growth inhibition of human OVACAR4 cells
Format: functional
Settings: not given

SMILES	GI50 [µM]	LC50 [µM]
COc1cc(O)cc2cc3oc(C)cc(=O)c3c(O)c12	45.7	> 100

Same assay, conditions: read-out: Log TGI (converted)

SMILES	TGI [µM]
COc1cc(O)cc2cc3oc(C)cc(=O)c3c(O)c12	> 100

Tested on: HCC 2998
Test: Growth inhibition of human HCC2998 cells
Format: functional
Settings: not given

SMILES	GI50 [µM]
COc1cc(O)cc2cc3oc(C)cc(=O)c3c(O)c12	24.5

Same assay, conditions: read-out: Log LC50 (the source's name) (converted)

SMILES	CC50 [µM]
COc1cc(O)cc2cc3oc(C)cc(=O)c3c(O)c12	> 100

Same assay, conditions: read-out: Log TGI (converted)

SMILES	TGI [µM]
COc1cc(O)cc2cc3oc(C)cc(=O)c3c(O)c12	64.6

Tested on: K562
Test: Growth inhibition of human K562 cells
Format: functional
Settings: not given

SMILES	GI50 [µM]
COc1cc(O)cc2cc3oc(C)cc(=O)c3c(O)c12	14.8

Same assay, conditions: read-out: Log LC50 (the source's name) (converted)

SMILES	CC50 [µM]
COc1cc(O)cc2cc3oc(C)cc(=O)c3c(O)c12	> 100

Same assay, conditions: read-out: Log TGI (converted)

SMILES	TGI [µM]
COc1cc(O)cc2cc3oc(C)cc(=O)c3c(O)c12	49

Tested on: U-251
Test: Growth inhibition of human U251 cells
Format: functional
Settings: not given

SMILES	GI50 [µM]	LC50 [µM]
COc1cc(O)cc2cc3oc(C)cc(=O)c3c(O)c12	33.1	> 100

Same assay, conditions: read-out: Log TGI (converted)

SMILES	TGI [µM]
COc1cc(O)cc2cc3oc(C)cc(=O)c3c(O)c12	> 100

Tested on: Malme-3M
Test: Growth inhibition of human MALME-3M cells
Format: functional
Settings: not given

SMILES	GI50 [µM]
COc1cc(O)cc2cc3oc(C)cc(=O)c3c(O)c12	35.5

Same assay, conditions: read-out: Log LC50 (the source's name) (converted)

SMILES	CC50 [µM]
COc1cc(O)cc2cc3oc(C)cc(=O)c3c(O)c12	> 100

Same assay, conditions: read-out: Log TGI (converted)

SMILES	TGI [µM]
COc1cc(O)cc2cc3oc(C)cc(=O)c3c(O)c12	95.5

Tested on: DU-145
Test: Growth inhibition of human DU145 cells
Format: functional
Settings: not given

SMILES	GI50 [µM]
COc1cc(O)cc2cc3oc(C)cc(=O)c3c(O)c12	21.9

Same assay, conditions: read-out: Log LC50 (the source's name) (converted)

SMILES	CC50 [µM]
COc1cc(O)cc2cc3oc(C)cc(=O)c3c(O)c12	> 100

Same assay, conditions: read-out: Log TGI (converted)

SMILES	TGI [µM]
COc1cc(O)cc2cc3oc(C)cc(=O)c3c(O)c12	70.8

Tested on: not listed separately
Test: Inhibition of HIF1 activation in PC3 cells by TK-luciferase assay
Format: cell-based
Settings: Homo sapiens, PC-3
In short: as §1

SMILES	IC50 [µM]
COc1cc(O)cc2cc3oc(C)cc(=O)c3c(O)c12	3.3

Tested on: SK-MEL-28
Test: Growth inhibition of human SK-MEL28 cells
Format: functional
Settings: not given

SMILES	GI50 [µM]
COc1cc(O)cc2cc3oc(C)cc(=O)c3c(O)c12	24

Same assay, conditions: read-out: Log LC50 (the source's name) (converted)

SMILES	CC50 [µM]
COc1cc(O)cc2cc3oc(C)cc(=O)c3c(O)c12	> 100

Same assay, conditions: read-out: Log TGI (converted)

SMILES	TGI [µM]
COc1cc(O)cc2cc3oc(C)cc(=O)c3c(O)c12	63.1
